RAM inhibit: blocks the yeast RAM network. S. cerevisiae dse1pr::URA3 reporter, 5-FOA growth OD615, 2 d; analog-sensitive cbk1-as2 kinase mutant strain. inhibition, % at 50 µM. actives 1.8% (n = 190,000);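 active means inhibition above a set limit, 3 SD over mean compound inhibition, cut at about 8.4% in these data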;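 further: inhibition rescues growth on 5-FOA so higher OD means more RAM inhibition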
WT yeast gro inh: growth inhibition of WT yeast, mitochondrial fusion screen. mitochondrial fusion phenotypic screen, WT strain. inhibition, % at 10 µM. actives 2.1% (n = 190,000). AID 1362; in the data active means inhibition above about 58%; tested in S. cerevisiae
Yeast lifespan up: yeast lifespan extension; S. cerevisiae growth with nicotinamide, OD615; deaD strain in restrictive glucose medium; inhibition of the nicotinamide effect, % at 10 µM; actives 0.68% (n = 130,000);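 active means inhibition above a set limit, placed 3 SD over the median of all compounds, cut at about 26% in these data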
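assay system = DeaD-strain S. cerevisiae | measured by = absorbance at 615 nm | probe or stimulus = nicotinamide 1.5 mM | buffer or medium = CSMM-D glucose medium, restrictive | times = 48 h at 30 °C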
BB579 growth dn: reduces growth of yeast BB579 in restrictive medium; S. cerevisiae BB579 growth, OD615, 48 h; inhibition, % at 10 µM; actives 0.51% (n = 140,000); AID 804;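 active means inhibition above a set limit, 3 SD over the mean compound inhibition, cut at about 44% in these data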
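System: DeaD yeast strain BB579; buffer or medium: CSMM-D dextrose restrictive medium; technique: OD at 615 nm; schedule: 4 h cell preincubation, 48 h compound exposure, 30 °C humidified; doses: single 10 µM dose; controls: amphotericin B 10 µg/mL, positive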
A number is an active result; i = inactive; nt = not tested or not shown. The list is not random: actives were taken first. Their share in the collection is about 4.3%.

SMILES | RAM inhibit | WT yeast gro inh | Yeast lifespan up | BB579 growth dn
CC(=O)Nc1cccc(NC(=O)CSc2ccc(C(F)(F)F)cc2[N+](=O)[O-])c1 | i | i | i | i
N#CC(c1ccc(Cl)cc1)(c1ncc(C(F)(F)F)cc1Cl)N1CCOCC1 (centres undefined) | i | 70 | i | i
Clc1cccc(Cl)c1CSc1nnc(/C=C/c2ccccc2)o1 | 11 | i | i | i
CN(C)S(=O)(=O)N1CCCC(C(=O)c2ccc(-c3ccccc3)c(F)c2)C1 (centres undefined) | i | i | nt | nt
Nc1c(Nc2ccccc2)c2ccccc2oc1=O | 9.8 | i | i | 48
O=C(NCC1CCCO1)C(c1ccc(N2CCOCC2)cc1)N(C(=O)Cn1nnc2ccccc21)c1ccccc1F (centres undefined) | i | i | nt | nt
Fc1ccc(N/N=C/C=C/c2ccccc2)c(F)c1 | i | i | i | i
COc1ccc(-c2cc(C(F)(F)F)nc(SCCC(=O)NCc3ccccc3)n2)cc1 | 9.6 | i | i | i
Cc1ccc(Nc2nc3nonc3[nH]c2=O)cc1Cl | i | 64 | nt | nt
CCCc1sc(N)nc1-c1ccc(Cl)cc1 | i | 69 | i | i
O=C(c1ccc(F)cc1)C(CN1CCOCC1)c1ccccc1 (centres undefined) | i | 81 | i | i
O=C(NC1=C(Nc2ccc(Cl)cc2)C(=O)c2ccccc2C1=O)c1ccccc1 | i | 79 | i | i
CCOC(=O)c1ccc2c(c1)N(CC#N)C(=O)C(C)(C)O2 | i | i | nt | nt
O=C(Nc1nc(-c2cc(Cl)sc2Cl)cs1)c1ccc(Br)s1 | i | i | i | i
COc1ccc(-c2nnn(CC(=O)Nc3sc4c(c3C#N)CCCC4)n2)cc1 | i | nt | i | i
Cc1cccc(NC(=O)N2CCC(NC(=O)c3ccco3)CC2)c1 | i | i | nt | nt
COc1ccccc1NC(=O)Cc1csc(NC(=O)c2ccccc2)n1 | 9.2 | i | nt | nt
O=C(c1ccccc1)c1nn(-c2ccccc2)c(=O)cc1C(F)(F)F | i | i | i | i
CCOC(=O)c1c(NC(=O)CSc2nnc(C)s2)sc2c1CCC(CC)C2 (centres undefined) | i | i | nt | i
Cc1cc(=O)oc(C)c1C(=O)Nc1ccc2ncccc2c1 | i | i | i | i
COc1cnc(-c2ccccc2)nc1Oc1ccc(C(C)(C)C)cc1 | 11 | i | i | i
O=c1cc(CN2CCN(S(=O)(=O)c3ccccc3[N+](=O)[O-])CC2)nc2sccn12 | i | i | nt | nt
CCn1cc(CNC(=O)CCc2nnc(CCC3CCCCC3)o2)cn1 | i | i | nt | nt
CC(=O)Nc1ccc(NC2=Nc3ccccc3N3C2=Nc2c(c(C)nn2-c2ccccc2)C3c2ccccc2)cc1 (centres undefined) | 9.4 | i | i | i
S=C(NCCCN1CCOCC1)NC1CC1 | i | i | nt | nt
SMILES | RAM inhibit | WT yeast gro inh | Yeast lifespan up | BB579 growth dn
CCOc1ccc(-n2cc(C(=O)c3cc(Cl)ccc3O)cc(C#N)c2=O)cc1 | i | 59 | nt | nt
Cc1ccc(SCC(=O)O/N=C(\N)c2cccc([N+](=O)[O-])c2)cc1 | i | 59 | i | i
CC(=O)c1c(C(C)=O)c(C)n(-c2cccc([N+](=O)[O-])c2)c1C | i | i | i | i
O=C(Nc1nc(-c2cccs2)cs1)c1ccc(Cl)cc1 | i | 67.0 | i | i
COc1ccc(-c2cc(-c3ccccc3O)[nH]n2)cc1 | i | i | i | 76
Cc1ccccc1C(=O)NC(NC(=O)c1ccccc1C)c1cccc([N+](=O)[O-])c1 | i | i | i | i
O=C(c1ccccc1)c1nn(-c2ccc(Cl)cc2)c(=O)cc1C(F)(F)F | i | i | 32 | i
O=C(NCCNC(=O)c1cc(OCC(F)(F)F)ccc1OCC(F)(F)F)Nc1ccccc1 | 8.7 | i | i | i
C=CCc1ccc(O)c(-c2ccc(O)c(CC=C)c2)c1 | i | 63 | nt | nt
O=C(OCc1csc(Nc2ccccc2)n1)c1ccc(Cl)cc1 | i | 76 | i | i
COc1ccc(-n2cc(-c3ccccc3)c3c(N4CC(C)OC(C)C4)ncnc32)cc1 (centres undefined) | i | 68 | nt | nt
Cc1ccc(/C=C2/SC(=O)NC2=S)o1 | i | i | nt | nt
FC(F)(F)c1cccc(OCCN2CCN(Cc3ccccc3)CC2)c1 | i | i | i | i
COc1ccccc1CNC(=O)CSc1nnc2ccc(-c3cccnc3)nn12 | i | i | nt | nt
Cc1cccc(NC(=O)CSc2nnc(-c3cnccn3)n2Cc2ccco2)c1 | 9.9 | i | i | i
S=C(NCCSCc1ccccc1Cl)Nc1ccccc1 | i | 67 | i | i
CN(C)CCCN1c2ccccc2Sc2ccc(C(F)(F)F)cc21 | i | 95 | i | i
O=C(CC1NCCNC1=O)Nc1cccc([N+](=O)[O-])c1 (centres undefined) | i | i | nt | nt
CCCc1[nH][nH]c(=O)c1C(c1cccc(Cl)c1)C(C#N)C#N (centres undefined) | i | i | i | i
NC(=O)C1(N2CCCCC2)CCN(c2nc(-c3ccc(Br)cc3)cs2)CC1 | i | 65 | i | i
Cc1cccc(C)c1NC(=O)CNCC(=O)N(C)C | i | i | nt | nt
CC1(C)CC2c3cccc(C(=O)O)c3C(=O)N2c2c1ccc1ccccc21 (centres undefined) | i | i | 48 | i
O=c1cc(N2CCOCC2)cnn1-c1ccccc1 | i | i | i | i
COc1ccc(Nc2nc(N3CCCCC3)c3ccccc3n2)cc1 | i | 75 | i | i
Cc1ccc(-c2cc(-c3ccccc3)c3c(N)c(S(C)(=O)=O)sc3n2)cc1 | i | i | i | i
SMILES | RAM inhibit | WT yeast gro inh | Yeast lifespan up | BB579 growth dn
Nn1c(SCC(=O)Nc2ccc3c(c2)OCO3)nnc1-c1ccccc1 | i | i | i | i
O=C(Oc1ccccc1/C=C\C(=O)c1cc2ccccc2o1)c1ccccc1 | i | i | i | i
CN(c1ccc(C(=O)Nc2ccc(Cl)cn2)cc1)S(=O)(=O)c1ccccc1 | i | i | nt | nt
c1ccc(OCCCCn2cnc3ccccc32)cc1 | i | i | i | i
CCC(CC)NCc1ccc2c(c1)c1ccccc1n2CC | i | i | nt | nt
CCOC(=O)c1c(NC(=O)C(Sc2ccccc2)c2ccccc2)sc(C(=O)N(C)C)c1C (centres undefined) | 10.2 | i | i | i
O=C(Nc1nnc(-c2ccc3c(c2)CCCC3)o1)c1ccccc1 | i | 74.7 | i | i
COCCCn1c(C)csc1=Nc1cccnc1 | i | i | i | i
COc1cc(C(=O)OC2CC3CCC2(C)C3(C)C)ccc1OC(C)=O (centres undefined) | i | 73 | nt | nt
CC(C)C(NC(=O)C12CC3CC(CC(C3)C1)C2)C(=O)NC1=NCCS1 (centres undefined) | i | 65.6 | i | i
COC(=O)c1ccc2c(=O)n(Cc3ccco3)c(SCC(=O)Nc3ccc(C)c(Cl)c3)nc2c1 | i | i | i | i
O=C(CC1CC2CCC1C2)Nc1nc(-c2ccccn2)cs1 (centres undefined) | i | 74 | nt | nt
Cn1c(C(C#N)C(=O)c2ccco2)nc2ccccc21 (centres undefined) | i | i | i | 64
COc1ccc(-n2nc(C(=O)NCc3ccco3)c3c4ccccc4n(C)c3c2=O)cc1Cl | 9.8 | i | i | i
Cc1cccc(N2CCN(Cc3nc(CC4CC4)no3)CC2)n1 | i | i | nt | nt

Compound activity from PubChem BioAssay.
